According to ChEMBL document CHEMBL1154881, “Synthesis and antimicrobial activities of novel 1,5-diaryl pyrazoles” (2010):
In brackets after ≈: the same amount, converted by molar mass.

Key:
[1] = tested on: Klebsiella pneumoniae; experiment: Antibacterial activity against Klebsiella pneumoniae after 24 hrs by disk diffusion method; assay type: functional
Outline: (§1)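 Disc diffusion, each concentration tested in triplicate on nutrient agar seeded separately with fresh bacteria. Incubation 37 °C, 24 h. Solvent and growth controls included. Zones of inhibition recorded. The K. pneumoniae strain was recultured.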

[2] = tested on: Trichophyton mentagrophytes; experiment: Antifungal activity against Trichophyton mentagrophytes after 3 to 4 days by serial plate dilution method; assay type: functional
Outline: (§2)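 Sabouraud's agar (peptone 1 g, D-glucose 4 g, agar 2 g per 100 ml water, pH 5.7) plates were lawned with spore suspension (a loopful in 3 ml normal saline) and dried 1 h at 37 °C. Wells were punched and filled with compound in DMSO at 10–50 mg/ml, with a DMSO control. Plates in triplicate, 37 °C for 3–4 days.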

[3] = tested on: Pseudomonas aeruginosa; experiment: Antibacterial activity against Pseudomonas aeruginosa ATTC 27853 after 24 hrs by disk diffusion method; assay type: functional; outline: as §1
[4] = tested on: Talaromyces marneffei; experiment: Antifungal activity against Penicillium marneffei after 3 to 4 days by serial plate dilution method; assay type: functional; outline: as §2
[5] = tested on: Aspergillus fumigatus; experiment: Antifungal activity against Aspergillus fumigatus NCIM 902 after 3 to 4 days by serial plate dilution method; assay type: functional; outline: as §2
[6] = tested on: Trichophyton mentagrophytes; experiment: Antifungal activity against Trichophyton mentagrophytes at 10 to 50 ug/ml after 3 to 4 days; assay type: functional
[7] = tested on: Pseudomonas aeruginosa; experiment: Antibacterial activity against Pseudomonas aeruginosa ATTC 27853 after 24 hrs by broth dilution method; assay type: functional; conditions: ATTC 27853, 24 h
[8] = tested on: Escherichia coli; experiment: Antibacterial activity against Escherichia coli ATTC 25922 after 24 hrs by disk diffusion method; assay type: functional; outline: as §1
[9] = tested on: Aspergillus flavus; experiment: Antifungal activity against Aspergillus flavus NCIM 524 after 3 to 4 days by serial plate dilution method; assay type: functional; outline: as §2
[10] = tested on: Staphylococcus aureus; experiment: Antibacterial activity against Staphylococcus aureus ATTC 25923 after 24 hrs by disk diffusion method; assay type: functional; outline: as §1
[11] = tested on: Klebsiella pneumoniae; experiment: Antibacterial activity against Klebsiella pneumoniae after 24 hrs by […]
[12] = tested on: Klebsiella pneumoniae; experiment: Antibacterial activity against Klebsiella pneumoniae after 24 hrs by broth dilution method; assay type: functional
[13] = tested on: Staphylococcus aureus; experiment: Antibacterial activity against Staphylococcus aureus ATTC 25923 after 24 hrs by broth dilution method; assay type: functional; conditions: ATTC 25923, 24 h
[14] = tested on: Escherichia coli; experiment: Antibacterial activity against Escherichia coli ATTC 25922 after 24 hrs by broth dilution method; assay type: functional; conditions: ATTC 25922, 24 h
[15] = tested on: Talaromyces marneffei; experiment: Antifungal activity against Penicillium marneffei at 10 to 50 ug/ml after 3 to 4 days; assay type: functional

O=C(c1cc(-c2ccc(Cl)cc2)n(-c2ccc(F)cc2)n1)N1CCNCC1
inhibition zone (IZ) [1]: 19 mm
inhibition zone (IZ) [2]: 19 mm
inhibition zone (IZ) [3]: 19 mm
inhibition zone (IZ) [4]: <10 mm
inhibition zone (IZ) [5]: 23 mm
MIC [6]: 50 µg/mL (≈ 130 µM)
MIC [7]: 50 µg/mL (≈ 130 µM)
inhibition zone (IZ) [8]: <10 mm
inhibition zone (IZ) [9]: 25 mm
inhibition zone (IZ) [10]: <10 mm
MIC [11]: 12.5 µg/mL (≈ 32.5 µM)

C#CCN1CCN(C(=O)c2cc(-c3ccc(Cl)cc3)n(-c3ccc(F)cc3)n2)CC1
MIC [12]: 50 µg/mL (≈ 118 µM)
inhibition zone (IZ) [1]: 17 mm
MIC [13]: 12.5 µg/mL (≈ 29.6 µM)
inhibition zone (IZ) [2]: <10 mm
inhibition zone (IZ) [3]: <10 mm
inhibition zone (IZ) [4]: 18 mm
inhibition zone (IZ) [5]: 19 mm
inhibition zone (IZ) [8]: 18 mm
inhibition zone (IZ) [9]: <10 mm
MIC [14]: 50 µg/mL (≈ 118 µM)
inhibition zone (IZ) [10]: 18 mm

CCOC(=O)c1sc(-c2cc(-c3ccc(Cl)cc3)n(-c3ccc(F)cc3)n2)nc1C
MIC [12]: 50 µg/mL (≈ 113 µM)
inhibition zone (IZ) [1]: 19 mm
MIC [13]: 12.5 µg/mL (≈ 28.3 µM)
inhibition zone (IZ) [2]: 20 mm
inhibition zone (IZ) [3]: 19 mm
inhibition zone (IZ) [4]: 19 mm
inhibition zone (IZ) [5]: 18 mm
MIC [6]: 12.5 µg/mL (≈ 28.3 µM)
MIC [15]: 12.5 µg/mL (≈ 28.3 µM)
inhibition zone (IZ) [8]: 18 mm
inhibition zone (IZ) [9]: 22 mm
MIC [14]: 12.5 µg/mL (≈ 28.3 µM)
inhibition zone (IZ) [10]: 16 mm

N#Cc1ccc(-c2csc(-c3cc(-c4ccc(Cl)cc4)n(-c4ccc(F)cc4)n3)n2)cc1
inhibition zone (IZ) [1]: 17 mm
MIC [13]: 12.5 µg/mL (≈ 27.4 µM)
inhibition zone (IZ) [2]: 22 mm
inhibition zone (IZ) [3]: 19 mm
inhibition zone (IZ) [4]: 22 mm
inhibition zone (IZ) [5]: <10 mm
MIC [6]: 12.5 µg/mL (≈ 27.4 µM)
MIC [15]: 12.5 µg/mL (≈ 27.4 µM)
MIC [7]: 50 µg/mL (≈ 109 µM)
inhibition zone (IZ) [8]: 20 mm
inhibition zone (IZ) [9]: <10 mm
MIC [14]: 12.5 µg/mL (≈ 27.4 µM)
inhibition zone (IZ) [10]: 19 mm

O=C(c1cc(-c2ccc(Cl)cc2)n(-c2ccc(F)cc2)n1)N1CCC(O)CC1
inhibition zone (IZ) [1]: 21 mm
MIC [13]: 12.5 µg/mL (≈ 31.3 µM)
inhibition zone (IZ) [2]: 26 mm
inhibition zone (IZ) [3]: 29 mm
inhibition zone (IZ) [4]: 24 mm
inhibition zone (IZ) [5]: 27 mm
MIC [6]: 12.5 µg/mL (≈ 31.3 µM)
MIC [15]: 12.5 µg/mL (≈ 31.3 µM)
inhibition zone (IZ) [8]: 24 mm
inhibition zone (IZ) [9]: 29 mm
MIC [14]: 12.5 µg/mL (≈ 31.3 µM)
inhibition zone (IZ) [10]: 23 mm
MIC [11]: 12.5 µg/mL (≈ 31.3 µM)

CS(=O)(=O)OC1CCN(C(=O)c2cc(-c3ccc(Cl)cc3)n(-c3ccc(F)cc3)n2)CC1
inhibition zone (IZ) [1]: 23 mm
MIC [13]: 12.5 µg/mL (≈ 26.2 µM)
inhibition zone (IZ) [2]: 28 mm
inhibition zone (IZ) [3]: 21 mm
inhibition zone (IZ) [4]: 29 mm
inhibition zone (IZ) [5]: 25 mm
MIC [6]: 12.5 µg/mL (≈ 26.2 µM)
MIC [15]: 12.5 µg/mL (≈ 26.2 µM)
MIC [7]: 50 µg/mL (≈ 105 µM)
inhibition zone (IZ) [8]: 28 mm
inhibition zone (IZ) [9]: 31 mm
MIC [14]: 12.5 µg/mL (≈ 26.2 µM)
inhibition zone (IZ) [10]: 26 mm
MIC [11]: 12.5 µg/mL (≈ 26.2 µM)

O=C1CCN(C(=O)c2cc(-c3ccc(Cl)cc3)n(-c3ccc(F)cc3)n2)CC1
inhibition zone (IZ) [1]: 25 mm
MIC [13]: 12.5 µg/mL (≈ 31.4 µM)
inhibition zone (IZ) [2]: 24 mm
inhibition zone (IZ) [3]: 18 mm
inhibition zone (IZ) [4]: 29 mm
inhibition zone (IZ) [5]: 26 mm
MIC [6]: 50 µg/mL (≈ 126 µM)
MIC [15]: 12.5 µg/mL (≈ 31.4 µM)
MIC [7]: 12.5 µg/mL (≈ 31.4 µM)
inhibition zone (IZ) [8]: 27 mm
inhibition zone (IZ) [9]: 18 mm
MIC [14]: 12.5 µg/mL (≈ 31.4 µM)
inhibition zone (IZ) [10]: 24 mm
MIC [11]: 12.5 µg/mL (≈ 31.4 µM)

O=C(O)c1cn(C2CC2)c2cc(N3CCNCC3)c(F)cc2c1=O [CIPROFLOXACIN]
inhibition zone (IZ) [1]: 24 mm
MIC [13]: 6.25 µg/mL (≈ 18.9 µM)
inhibition zone (IZ) [3]: 28 mm
MIC [7]: 6.25 µg/mL (≈ 18.9 µM)
inhibition zone (IZ) [8]: 32 mm
MIC [14]: 6.25 µg/mL (≈ 18.9 µM)
inhibition zone (IZ) [10]: 23 mm
MIC [11]: 6.25 µg/mL (≈ 18.9 µM)
